# Screening data deposited in PubChem by Sanford-Burnham Center for Chemical Genomics.
# An excerpt weighted towards active compounds, which were near 1.5% of everything screened.
# CCR6 antagonist: blocks CCL20-driven beta-arrestin recruitment at human CCR6; P51684; CHO-K1 CCR6 PathHunter beta-arrestin, luminescence, CCL20-stimulated; inhibition, % at 20 µM; 340,000 compounds, 0.49% hits; AID 493098;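 active = compounds whose inhibition of the agonist-driven luminescence signal at 20 µM reaches about 50%, limit read from the data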;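 note: cells stimulated with CCL20 at 14 nM final; plate controls were DMSO with CCL20 for no effect and DMSO without agonist for full effect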
# Target sequence (P51684 whole entry, looked up): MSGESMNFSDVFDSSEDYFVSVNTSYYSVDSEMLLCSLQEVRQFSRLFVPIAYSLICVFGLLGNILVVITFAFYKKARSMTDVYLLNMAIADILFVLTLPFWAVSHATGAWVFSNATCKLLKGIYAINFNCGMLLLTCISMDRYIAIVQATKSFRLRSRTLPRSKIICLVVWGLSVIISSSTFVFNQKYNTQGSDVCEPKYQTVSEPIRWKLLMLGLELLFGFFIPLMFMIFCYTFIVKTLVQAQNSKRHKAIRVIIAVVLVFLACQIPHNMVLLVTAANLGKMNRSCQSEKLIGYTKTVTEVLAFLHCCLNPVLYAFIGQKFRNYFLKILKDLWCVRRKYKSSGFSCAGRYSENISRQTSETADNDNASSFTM
# CXCR6 block: blocks human CXCR6 beta-arrestin recruitment. AID 602244. 360,000 compounds, 0.36% hits. O00574. inhibition, % at 20 µM. CHO-K1 PathHunter CXCR6 beta-arrestin, luminescence; in the data active = inhibition above about 34%, passing the limit was not always enough;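 note: antagonist mode with CXCL16 agonist at 10 nM final; 0% = 10 nM CXCL16 with DMSO and 100% = unstimulated wells without agonist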
# APJ ag: activates the human apelin receptor APJ; P35414; CHO-K1 APJ PathHunter beta-arrestin, luminescence; 0% DMSO wells, 100% apelin; activation, % at 20 µM; 330,000 compounds, 0.11% hits; AID 2520;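 active = activation more than six SD over the plate average, tested at 20 µM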;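 note: 0% = DMSO alone and 100% = apelin-13 at 10 nM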
#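 Material: engineered CHO-K1 APJ arrestin reporter cells; amount: 1000 CHO-K1 reporter cells seeded per well; incubation: compound stimulation 90 min at 25 °C, detection 60 min; signal: luminescent beta-gal fragment complementation, chemiluminescent substrate; read-out basis: APJ agonist activity; controls: DMSO-only wells as negative, 10 nM Apelin-13 as positive control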
# EBI2 antag: EBI2 (human) antagonism; EBI2 beta-arrestin recruitment, luminescence, 7a,25-OHC stimulated; 360,000 compounds, 0.81% hits; inhibition, % at 5 µM; P32249; in the data active = inhibition above about 38%;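 note: enzyme fragment complementation signal reports receptor beta-arrestin coupling in cells; 0% = agonist plus DMSO wells and 100% = wells without agonist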
# APJ antagonist: blocks the human apelin receptor APJ; P35414; CHO-K1 APJ beta-arrestin complementation, luminescence; inhibition, % at 20 µM; 330,000 compounds, 0.32% hits;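 active = inhibition above about 40% at 20 µM, limit read from the data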;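 note: cells challenged with 10 nM apelin-13 agonist together with compound; plate controls were apelin-13 plus DMSO wells for no effect and DMSO wells lacking apelin-13 for full effect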
# EBI2 conf: confirmation of human EBI2 receptor antagonists; shares compounds with EBI2 antag; EBI2 beta-arrestin luminescence, 7a,25-OHC antagonism; inhibition, % at 5 µM; 2,400 compounds, 29% hits;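 active = inhibition of at least 50%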
# EBI2 ag: activates EBI2, counter-screen for EBI2 antagonists | shares compounds with EBI2 antag | EBI2-expressing cells, agonist mode, luminescence, 60 min; 0% vehicle, 100% 7α,25-dihydroxycholesterol control | activation, % at 5 µM | 2,400 tested, under 10 active | AID 652000;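 active = activation of at least 50%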
# bGal cs: inhibits E. coli beta-galactosidase, counter-screen for EBI2 antagonists | shares compounds with EBI2 antag | purified beta-galactosidase, luminescent Galacton Star, 15 min | inhibition, % at 5 µM | 2,400 compounds, 1% hits;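 active = replicate-average signal at least 3 plate SD below neutral wells, shown as high inhibition, flagging enzyme-inhibiting false positives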;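 note: 0% = DMSO wells with enzyme and 100% = wells lacking enzyme; higher means stronger loss of beta-gal luminescence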
# * marks the source's active call; other numbers are inactive results; · = not tested or not shown.
SMILES,CCR6 antagonist,CXCR6 block,APJ ag,EBI2 antag,APJ antagonist,EBI2 conf,EBI2 ag,bGal cs
CNC(=S)N(CCCN(C)C)Cc1cc2cc3c(cc2[nH]c1=O)OCCO3,4,-10,4,-7,-3,·,·,·
Cc1[nH]c2ccc(C(=O)N3CCN(c4ccccc4Cl)CC3)cc2c1C,-3,1,0,78*,21,56*,1,3
CSc1cc(-c2ccc(Cl)cc2)c(C(=O)NN)s1,-1,-10,2,13,-6,·,·,·
N#C/C(=C/C1=C(N2CCOCC2)C(=C/c2ccc(Cl)cc2)/CC1)C(=O)Nc1ccccc1F,30,20,·,21,·,·,·,·
Cc1nnc(SCC(=O)N2CCC(c3noc4ccc(F)cc34)CC2)s1,6,22,-5,-9,2,·,·,·
CC(=O)N(Cc1ccco1)c1nc(C(=O)Nc2ccc(Cl)cc2)c(C)s1,25,6,-1,61*,5,17,1,7
Cc1nc2scc(-c3ccccc3)c2c(=O)n1N,7,4,-1,-1,-4,·,·,·
c1ccc(NC2=NCCN2CCC2CCCCC2)cc1,7,7,-2,3,-3,·,·,·
COc1ccc(C2CC(c3ccc(Br)cc3)=NN2C(=O)CN2CCCC2)cc1 (stereo unspecified),15,13,-2,8,2,·,·,·
Cc1ccc(C(=O)N2CCN(S(=O)(=O)N3CCCCCC3)CC2)cc1,10,2,0,31,7,·,·,·
COc1ccc(NCCNc2ccc(OC)cc2)cc1,7,-4,-1,40*,0,16,-1,-10
CC(C)=CCc1c(O)cc(O)c2c(=O)c3c(CC=C(C)C)c(O)ccc3oc12,22,·,0,·,5,·,·,·
C=C1CCC2C(C)(C(=O)O)CCCC2(C)C1CCC(CO)CCO (stereo unspecified),·,-3,·,2,·,·,·,·
O=C(c1ccc(-c2ccccc2)cc1)N1CCN(c2ccc3c(c2)C2CC3CCN2C(=O)OCc2ccccc2)CC1 (stereo unspecified),·,8,·,54*,·,40,1,7
COc1cccc(-c2cc(C(=O)N3CCN(Cc4ccc5c(c4)OCO5)CC3)on2)c1,3,-2,-5,70*,-45,54*,0,-11
O=C(O)c1cc2c(ccc3ccccc32)o1,1,2,-1,-8,12,·,·,·
CC(C)(C)Nc1ncnc2sc(-c3ccccc3)cc12,2,-16,4,73*,-9,40,5,9
COc1ccc(OCCN2CCN(C(=O)c3ccc(OC)cc3)CC2)cc1,6,10,-1,44,-14,·,·,·
C=CCN(c1ccccc1)S(=O)(=O)c1cccc(C(=O)NC2CCN(Cc3ccccc3)CC2)c1,18,4,-4,8,14,·,·,·
Cc1ccc(C(=O)N2CCC(C(=O)c3ccc(F)cc3)CC2)cc1,2,0,·,52*,·,50*,1,1
Cc1cccc(N2C(=O)/C(=C\c3ccc(OC(F)F)cc3)c3ccccc3C2=O)c1,10,-8,2,61*,-3,49,0,4
Cc1cccc(OCC(=O)Nc2ccccc2N2CCCCC2)c1,27,3,-3,53*,10,14,-1,-9
c1ccc(-c2nnc3sc(-c4ccncc4)nn23)cc1,-7,-5,-5,6,10,·,·,·
O=S(=O)(O)c1ccc(N=Nc2ccccc2)cc1,17,9,-3,-8,12,·,·,·
CCOc1cc(/C=N/O)ccc1OCc1ccc([N+](=O)[O-])cc1,-1,8,5,-1,3,·,·,·
O=C(c1cc(-c2cccc(O)c2)on1)N1CCN(C(c2ccccc2)c2ccccc2)CC1,8,-1,-1,90*,0,73*,0,4
O=C(/C=C/c1ccccc1)N1CCC(c2ccccc2)C1 (stereo unspecified),5,-4,-4,64*,3,50,0,5
